The structures appear in SMILES notation. Active and inactive are the calls of the source. The rule behind the calls is not given here.

One data set deals with Liver. The experiment in a line: Drug uptake in liver of athymic nude mouse transfected with human HT-29 cells at 4 to 8 MBq, iv after 10 to 60 mins by gamma-counting analysis. The settings on record: in vivo. The class given is ADME, organism-based. The method, boiled down: (§1)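 Biodistribution in nude mice carrying HT29 xenografts with 7–10 mm tumor diameter. Tissues were sampled at 10, 30 and 60 min post-injection. Uptake is expressed as % ID/g, and tumor-to-organ ratios were also calculated. Values are mean ± SD from two animals.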

Data set [1] in a line: Metabolic stability in blood of athymic nude mouse transfected with human HT-29 cells at 4 to 8 MBq, iv after 10 mins by radio-HPLC analysis. The settings on record: read-out: Stability. It counts as ADME, organism-based. The method, boiled down:
(§2)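 Blood samples were taken from HT29 xenografted nude mice at 10 and 30 min post-injection. Intact tracer was quantified by radio-HPLC. Radiochemical purity of the injected tracer was above 99% by radio-HPLC.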

The subject of a further data set is Blood. Briefly: Drug uptake in blood of athymic nude mouse transfected with human HT-29 cells at 4 to 8 MBq, iv after 10 to 60 mins by gamma-counting analysis. The settings on record: in vivo. It counts as ADME, organism-based. The method, boiled down: as §1
The nature of data set [2]: Octanol-water partition coefficient, log D of the compound at pH 7.4 by gamma-counting analysis. The class given is physicochemical.
Data set [3] concerns Tumour. Briefly: Drug uptake in tumor of athymic nude mouse xenografted with human HT-29 cells at 4 to 8 MBq, iv after 60 mins by gamma-counting analysis. The class given is ADME, organism-based, Neoplasm. The settings on record: in vivo, 1 h. The method, boiled down:
as §1
On the technique in general: In xenograft studies the graft and the host belong to different species.

The next data set concerns Kidney. The experiment in a line: Drug uptake in kidney of athymic nude mouse xenografted with human HT-29 cells at 4 to 8 MBq, iv after 10 to 60 mins by gamma-counting analysis. The settings on record: in vivo. The class given is ADME, organism-based. The method, boiled down: as §1
The subject of data set [4] is Tumour. The experiment in a line: Drug uptake in tumor of athymic nude mouse transfected with human HT-29 cells at 1 to 3 MBq, iv after 45 to 65 mins by PET imaging analysis. The class given is ADME, organism-based, Neoplasm. The settings on record: in vivo. The method, boiled down:
(§3)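 Small-animal PET of HT29 xenografted nude mice (tumor diameter 7–10 mm), with images taken 45–65 min post-injection. Tumor uptake was quantified by μPET as % ID/g. For blocking, 3 mg/kg of the […] NTS1 ligand SR142948A was co-injected with the tracer. Values are mean ± SEM from 4 animals.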

For data set [5], the system named is Tumour. Briefly: Drug uptake in tumor of athymic nude mouse transfected with human HT-29 cells at 1 to 3 MBq, iv after 45 to 65 mins by PET imaging analysis in presence of SR142948A. The class given is ADME, organism-based, Neoplasm. The settings on record: in vivo. The method, boiled down:
as §3

Data set [6] in a line: Metabolic stability in blood of athymic nude mouse xenografted with human HT-29 cells at 4 to 8 MBq, iv after 30 mins by radio-HPLC analysis. The class given is ADME, organism-based. The settings on record: read-out: Stability. The method, boiled down:
as §2

The test system of data set [7] is Nucleic Acid. Briefly: Ratio of drug uptake in tumor to blood of athymic nude mouse xenografted with human HT-29 cells at 4 to 8 MBq, iv after 10 to 60 mins by gamma-counting analysis. It counts as ADME, organism-based. The settings on record: tumour. The method, boiled down:
(§4)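 [18F]-labelled tracer (radiochemical purity >99% by radio-HPLC) injected into nude mice bearing HT29 xenografts with 7–10 mm tumour diameter. Organ and tumour uptake were measured as % ID/g at 10, 30 and 60 min post-injection. Tumour-to-organ ratios were derived from these values and reported as mean ± SD of two animals.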

For data set [8], the system named is Nucleic Acid. The experiment in a line: Ratio of drug uptake in tumor to kidney of athymic nude mouse transfected with human HT-29 cells at 4 to 8 MBq, iv after 60 mins by gamma-counting analysis. The class given is ADME, organism-based. The settings on record: in vivo, 1 h. The method, boiled down: as §4
The next data set has as its system Serum. Briefly: Metabolic stability in human serum after 5 to 180 mins by radio-HPLC analysis. It counts as ADME, cell-free.
For the next data set, the system named is Brain. The experiment in a line: Drug uptake in Sprague-Dawley rat brain by autoradiography. The class given is ADME, tissue-based. The settings on record: in vivo.
Data set [9] deals with Tumour. Briefly: Drug uptake in tumor of athymic nude mouse xenografted with human HT-29 cells at 4 to 8 MBq, iv after 10 mins by gamma-counting analysis. The settings on record: in vivo. It counts as ADME, organism-based, Neoplasm. The method, boiled down:
as §1

Data set [10] has as its target Neurotensin receptor type 1 (Rattus norvegicus) (UniProt P20789). Briefly: Binding affinity to NTS1 receptor in Sprague-Dawley rat brain at 10 MBq after 60 mins by autoradiography in presence of H-Arg-Arg-Pro-N-h-Tyr-Ile-Leu-OH. The settings on record: 10 M, tested as the 18F-labelled form.
Data set [11] has as its target Neurotensin receptor type 1 (Homo sapiens, UniProt P30989). Briefly: Displacement of [3H]neurotensin from human NTS1 receptor expressed in CHO cells. The class given is cell-based.
Data set [12] deals with Neurotensin receptor type 2 (Homo sapiens, UniProt O95665). The experiment in a line: Displacement of [3H]NT(8 to 13) from human NTS2 receptor expressed in HEK293 cells. The class given is cell-based. (In general: Displacement assays read how much labelled ligand stays bound in the presence of the test substance.)
Chain of Neurotensin receptor type 2 (O95665 whole entry): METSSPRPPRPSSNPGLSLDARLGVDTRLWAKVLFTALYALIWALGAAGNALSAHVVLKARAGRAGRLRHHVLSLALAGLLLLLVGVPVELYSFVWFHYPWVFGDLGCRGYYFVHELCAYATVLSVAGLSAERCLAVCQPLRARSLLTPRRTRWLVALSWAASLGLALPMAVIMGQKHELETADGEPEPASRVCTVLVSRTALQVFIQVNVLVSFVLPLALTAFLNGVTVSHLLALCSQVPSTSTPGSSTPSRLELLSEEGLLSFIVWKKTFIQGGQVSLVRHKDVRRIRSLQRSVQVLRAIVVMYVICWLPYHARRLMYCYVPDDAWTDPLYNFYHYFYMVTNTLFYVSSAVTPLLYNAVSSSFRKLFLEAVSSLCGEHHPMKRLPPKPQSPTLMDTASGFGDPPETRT
The target in data set [13] is T1, Neurotensin receptor type 2 (Rattus norvegicus) (UniProt Q63384).
T1 sequence (whole entry): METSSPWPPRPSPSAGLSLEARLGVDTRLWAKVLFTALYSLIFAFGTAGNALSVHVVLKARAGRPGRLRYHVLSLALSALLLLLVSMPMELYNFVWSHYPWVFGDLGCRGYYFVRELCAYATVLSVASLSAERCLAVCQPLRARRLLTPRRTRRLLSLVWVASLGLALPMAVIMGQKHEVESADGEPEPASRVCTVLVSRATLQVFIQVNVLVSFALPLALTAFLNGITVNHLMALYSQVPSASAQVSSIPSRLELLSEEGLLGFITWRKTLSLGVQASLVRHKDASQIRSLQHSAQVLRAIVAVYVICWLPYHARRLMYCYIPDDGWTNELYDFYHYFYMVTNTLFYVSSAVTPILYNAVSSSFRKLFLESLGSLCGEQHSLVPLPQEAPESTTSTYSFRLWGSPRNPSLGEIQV
Briefly: Binding affinity to NTS2 receptor in Sprague-Dawley rat brain cortex at 10 MBq after 60 mins by autoradiography in presence of H-Arg-Arg-Pro-N-h-Tyr-Ile-Leu-OH. The settings on record: 10 M, tested as the 18F-labelled form.

For data set [14], the target named is Neurotensin receptor type 1 (Rattus norvegicus) (UniProt P20789). The experiment in a line: Binding affinity to NTS1 receptor in Sprague-Dawley rat brain at 10 MBq after 60 mins by autoradiography. The settings on record: 10 M, tested as the 18F-labelled form.
Chain of Neurotensin receptor type 1 (Rattus norvegicus) (P20789 whole entry): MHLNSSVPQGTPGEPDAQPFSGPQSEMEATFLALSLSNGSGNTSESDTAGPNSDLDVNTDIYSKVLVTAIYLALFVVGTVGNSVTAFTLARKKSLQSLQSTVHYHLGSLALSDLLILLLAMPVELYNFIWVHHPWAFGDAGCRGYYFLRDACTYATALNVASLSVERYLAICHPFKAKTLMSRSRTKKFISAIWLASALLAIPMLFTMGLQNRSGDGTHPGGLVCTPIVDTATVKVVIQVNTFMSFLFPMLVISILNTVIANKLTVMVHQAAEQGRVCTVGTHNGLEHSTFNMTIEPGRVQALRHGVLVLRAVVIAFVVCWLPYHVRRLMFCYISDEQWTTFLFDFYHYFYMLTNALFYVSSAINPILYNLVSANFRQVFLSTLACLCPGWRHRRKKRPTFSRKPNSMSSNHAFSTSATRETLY
The target is the same in data set [15]. The experiment in a line: Binding affinity to NTS1 receptor in Sprague-Dawley rat brain at 10 MBq after 60 mins by autoradiography in presence of neurotensin. The settings on record: 10 M, tested as the 18F-labelled form.

Chain of Neurotensin receptor type 1 (P30989 whole entry): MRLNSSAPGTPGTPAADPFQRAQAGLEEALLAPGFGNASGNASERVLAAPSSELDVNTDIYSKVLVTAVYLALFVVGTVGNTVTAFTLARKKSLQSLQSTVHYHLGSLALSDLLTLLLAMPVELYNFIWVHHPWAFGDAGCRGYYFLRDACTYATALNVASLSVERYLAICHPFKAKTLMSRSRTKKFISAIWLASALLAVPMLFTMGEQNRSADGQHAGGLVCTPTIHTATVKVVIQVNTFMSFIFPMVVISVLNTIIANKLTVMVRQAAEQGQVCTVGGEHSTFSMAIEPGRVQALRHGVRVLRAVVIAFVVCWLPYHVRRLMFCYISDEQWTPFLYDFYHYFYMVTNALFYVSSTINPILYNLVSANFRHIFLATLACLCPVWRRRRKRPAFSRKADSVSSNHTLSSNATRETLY

Take `COc1cccc(OC)c1-c1cc(C(=O)NC2(C(=O)O)C3CC4CC(C3)CC2C4)nn1-c1ccc(C(=O)N(C)CCCN(C)CCCCc2cn([C@@H]3O[C@H](CO)[C@@H](O)[C@H](O)[C@H]3[18F])nn2)cc1C(C)C` (some centres not stated): the Drug uptake result in the data set on Liver is listed as “Not Active”; with Blood, “Not Active”; in the data set on Tumour [3] it was 0.74 % ID/g; in the data set with Kidney, “Active”; with Tumour [4] it was “Active”; in the data set on Tumour [5], “Not Active”. Also, the Drug uptake entry in the data set with Brain is “Not Active”; in the data set on Tumour [9], 0.84 % ID/g. Further, the remaining at 10 min in [1] is above 98%. Further, in data set [2], the logD was -0.24. Moreover, in [6], the remaining at 0.5 h was above 98%. Moreover, the values for the Ratio in the data set on Nucleic Acid [7] and in the data set with Nucleic Acid [8] were 0.3 and 8, respectively. Besides, the Stability result in the data set with Serum is recorded as “Stable”.

As to `COc1cccc(OC)c1-c1cc(C(=O)NC2(C(=O)O)C3CC4CC(C3)CC2C4)nn1-c1ccc(C(=O)N(C)CCCN(C)CCCCc2cn([C@@H]3O[C@H](CO)[C@@H](O)[C@H](O)[C@H]3F)nn2)cc1C(C)C` (some centres not stated), the outcome in data set [10], in data set [13], in data set [14] and in data set [15] was Active. The Ki in data set [11] came out at 0.98 nM; in [12], 69 nM.

Take `COc1cccc(OC)c1-c1cc(C(=O)NC2(C(=O)O)C3CC4CC(C3)CC2C4)nn1-c1ccc(C(=O)N(C)CCCN(C)C)cc1C(C)C` (configuration not stated): the Ki in [11] worked out at 1 nM; in data set [12], 74 nM.

Broadly, the logD is the decadic logarithm of the distribution of all forms, ionised or not, between an organic phase and buffer at a given pH. A higher logD goes with a more lipophilic compound. As usually defined, the Ki is the equilibrium dissociation constant of an inhibitor or competing ligand from its target. Read a low Ki as higher affinity.

Source of the values: ChEMBL document CHEMBL3085769, “Synthesis and evaluation of a (18)F-labeled diarylpyrazole glycoconjugate for the imaging of NTS1-positive tumors” (J Med Chem, 2013).
